T cruzi growth-1 = inhibitors of T. cruzi proliferation; T. cruzi beta-gal in NIH3T3, GalScreen luminescence, 90 h; inhibition, % at 8.34 µM; 77,000 compounds, 5.9% hits; AID 624255;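 active = mean inhibition above about 93%, with at least 55% of replicates each passing it, limit read from the data, passing the limit was not always enough; inconclusive = only one of those two conditions holds; inactive = neither condition holds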
Pf Dd2 growth = P. falciparum Dd2 growth inhibition | SYBR Green, 72 h; hits give low values | activity change, % at 10 µM | 94,000 compounds, 2.3% hits; in the data active = activity change below about -80%; inconclusive = no clear call, values can overlap the other calls
IDH1 R132H inh = blocks human IDH1 R132H reductase activity | O75874 | diaphorase/resazurin fluorescence, 60 min | inhibition, % at 10 µM | 70,000 compounds, 0.18% hits | AID 624101; in the data active = inhibition above about 34%; inconclusive = no clear call, values can overlap the other calls; inactive = below about 11%
GASC1 inh = KDM4C (human) demethylase inhibition. inhibition, % at 12.5 µM. AID 720574. GST-KDM4C 2-372, H3K9me3 peptide, LANCE TR-FRET. Q9H3R0. 96,000 compounds, 0.15% hits;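 active = mean replicate inhibition above about 25%, with at least 55% of replicates also reaching it, limit read from the data, passing the limit was not always enough; inconclusive = only one of those two conditions met; inactive = neither condition met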
Target sequence (Q9H3R0 2-372 limits assumed): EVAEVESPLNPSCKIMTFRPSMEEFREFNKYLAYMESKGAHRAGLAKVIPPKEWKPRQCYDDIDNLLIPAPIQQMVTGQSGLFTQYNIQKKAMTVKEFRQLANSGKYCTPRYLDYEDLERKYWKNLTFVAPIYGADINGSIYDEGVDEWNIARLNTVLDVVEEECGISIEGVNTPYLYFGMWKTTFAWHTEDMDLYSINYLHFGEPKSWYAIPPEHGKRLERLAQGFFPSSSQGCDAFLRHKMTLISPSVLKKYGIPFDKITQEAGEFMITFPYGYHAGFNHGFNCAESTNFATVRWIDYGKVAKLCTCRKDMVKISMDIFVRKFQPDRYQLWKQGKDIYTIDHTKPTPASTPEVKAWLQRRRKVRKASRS
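reagent = H3K9me3 peptide substrate, Fe(II), 2-oxoglutarate | system = GST-tagged GASC-1 (JMJD2C) catalytic fragment, aa 2-372 | amount = enzyme final amount 10 nM | read-out = Fall in 671/618 emission ratio as inhibition | medium = HEPES buffer, pH 7.5, plus ascorbate | schedule = 30 min reaction, 60 min detection, RT | measured by = LANCE TR-FRET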
T cruzi growth-2 = inhibitors of T. cruzi proliferation; shares compounds with T cruzi growth-1; T. cruzi beta-gal in NIH3T3, GalScreen luminescence, 90 h; inhibition, % at 8.35 µM; 5,600 compounds, 72% hits;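 active = mean replicate inhibition above about 95% and at least 55% of replicates individually reaching it, limit read from the data; inconclusive = only one of the two criteria is met; inactive = neither criterion is met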
T cruzi growth-3 = inhibitors of T. cruzi proliferation. shares compounds with T cruzi growth-1. T. cruzi beta-gal in NIH3T3, GalScreen luminescence, 90 h. inhibition, % at 2.09 µM. 5,600 compounds, 21% hits;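 active = mean inhibition above about 95%, with at least 55% of replicates also reaching it, limit read from the data; inconclusive = meets just one of the two conditions; inactive = meets neither condition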
3T3 cytotox = NIH/3T3 (mouse) viability loss | NIH/3T3 viability, CellTiter-Glo ATP luminescence, 90 h | 5,600 compounds, 14% hits | shares compounds with T cruzi growth-1 | cytotoxicity (signal decrease), % at 8.35 µM;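 active = mean signal decrease across replicates above about 35% based on untreated-well scatter, with enough replicates individually passing, limit read from the data; inconclusive = no rule stated though some were filed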
3T3 cytotox 2 = NIH/3T3 (mouse) viability loss; shares compounds with T cruzi growth-1; NIH/3T3 viability, CellTiter-Glo ATP luminescence, 90 h; inhibition, % at 24.9 µM; 5,600 compounds, 56% hits; AID 651744;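 active = mean loss of cell viability signal at or above a set limit, and enough replicates individually reaching it; inconclusive = meets only the mean limit or only the replicate share; inactive = meets neither condition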
A number is an active result; - = inactive; ? = inconclusive; . = no result given. An excerpt weighted towards active compounds, which were near 5.8% of everything screened.

SMILES	T cruzi growth-1	Pf Dd2 growth	IDH1 R132H inh	GASC1 inh	T cruzi growth-2	T cruzi growth-3	3T3 cytotox	3T3 cytotox 2
COc1ccc2c3c([nH]c2c1)[C@@H](CO)N(Cc1nccs1)CC31CCN(Cc2nccs2)CC1	.	-89.9	.	-	.	.	.	.
Cc1ccc(NC(=O)Cn2cc(C(=O)c3cccs3)c3ccccc32)cc1Cl	.	.	-	.	.	.	.	.
COc1ccc(C#Cc2cccc(-c3nc(C(=O)O)cc4c3[C@H](CCO)N(S(=O)C(C)(C)C)C4)c2)cc1OC (stereo partly specified)	-	.	.	-	.	.	.	.
C[C@@H]1CN([C@@H](C)CO)C(=O)c2cc(/C=C/c3ccccc3)cnc2O[C@H]1CN(C)C(=O)Cc1ccccn1	101	-	-	-	103	99	-	46
C[C@H](CO)N1C[C@H](C)[C@@H](CN(C)Cc2cccc(F)c2)Oc2cc(C#Cc3ccccn3)ccc2S1(=O)=O	116.8	-	-	-	-	111.5	-	-
Cc1noc(C)c1S(=O)(=O)Nc1ccc2c(c1)CC(=O)N([C@H](C)CO)C[C@H](C)[C@@H](CN(C)Cc1ccc(Cl)c(Cl)c1)O2	100.0	-	-	-	106.0	-	-	104.4
CN(C)C(=O)c1cccc(-c2ccc([C@@H]3[C@H](CO)N4CCCCN(Cc5cccnc5)C[C@@H]34)cc2)c1	-	-	.	-	.	.	.	.
CNC[C@H]1Oc2cc(C#Cc3ccncc3)ccc2S(=O)(=O)N([C@H](C)CO)C[C@H]1C	.	-	.	-	.	.	.	.
CO[C@H](CN(C)S(=O)(=O)c1ccc(C)cc1)[C@H](C)CN([C@H](C)CO)S(=O)(=O)c1cccc(Cl)c1	102	-	-	-	103	-	58	84
C[C@@H]1CN([C@@H](C)CO)S(=O)(=O)c2ccc(C#Cc3ccccn3)cc2O[C@H]1CN(C)Cc1ccccc1	85.7	-	-	-	?	103.4	-	33.0
Cc1cc(Cl)ccc1NC(=O)Cn1cnc2sc(C)c(-c3ccc(F)cc3)c2c1=O	.	.	-	.	.	.	.	.
C[C@@H]1CN([C@H](C)CO)C(=O)c2c(c3ccccc3n2C)-c2ccccc2CO[C@H]1CN(C)C(=O)Cc1ccccc1	.	-	.	.	.	.	.	.
CCC(=O)N1CCCCN2[C@H](CO)[C@@H](c3ccc(C#CCOC)cc3)[C@@H]2C1	100	-	.	-	-	-	-	-
O=C(COc1ccc([N+](=O)[O-])cc1)Nc1ccccc1OC(F)F	.	.	-	.	.	.	.	.
C[C@@H]1CN([C@H](C)CO)C(=O)c2cc(NC(=O)NC3CCCCC3)ccc2O[C@@H](C)CCCCO[C@H]1CN(C)C(=O)Nc1ccc(C(F)(F)F)cc1	.	.	-	-	.	.	.	.
C[C@H]1CCCCO[C@H](CN(C)C(=O)Nc2ccc(F)cc2)[C@@H](C)CN([C@@H](C)CO)C(=O)c2cc(NC(=O)c3ccccc3)ccc2O1	99	-	-	-	-	-	-	?
O=c1[nH]cnc2c1cnn2Cc1ccc(Cl)cc1	.	.	-	.	.	.	.	.
OCCCn1c(-c2ccc(Cl)cc2)cn2c3ccccc3nc12	.	.	-	.	.	.	.	.
O=C(COc1nc(-c2cccs2)cc(C(F)(F)F)n1)Nc1ccc(Cl)cc1Cl	.	.	-	.	.	.	.	.
COc1ccc(NC(=O)N2CCCCN3[C@H](C2)[C@H](c2ccc(C4=CCCC4)cc2)[C@@H]3CO)cc1	-	-	.	.	.	.	.	.
C[C@@H]1CCCCO[C@H](CN(C)Cc2ccc3c(c2)OCO3)[C@H](C)CN([C@H](C)CO)C(=O)c2cc(NC(=O)Nc3ccc(F)cc3)ccc2O1	96.0	-	.	-	102.7	-	-	103.6
O=C(CN1CCOCC1)N1CCCCN2[C@H](CO)[C@@H](c3ccc(C#Cc4ccccc4F)cc3)[C@@H]2C1	-	-	.	-	.	.	.	.
CCCC#Cc1ccc([C@@H]2[C@H](CO)N3CCCCN(C(=O)NC4CCCC4)C[C@@H]23)cc1	?	-	.	-	109	-	-	103
C[C@@H]1CCCCO[C@H](CN(C)Cc2ccc3c(c2)OCO3)[C@H](C)CN([C@@H](C)CO)C(=O)c2cc(N(C)C)ccc2O1	-	-	-	.	.	.	.	.
COc1cc(NC(=O)COc2ccc([N+](=O)[O-])cc2)cc(OC)c1	.	.	-	.	.	.	.	.
SMILES	T cruzi growth-1	Pf Dd2 growth	IDH1 R132H inh	GASC1 inh	T cruzi growth-2	T cruzi growth-3	3T3 cytotox	3T3 cytotox 2
C[C@H]1CN([C@@H](C)CO)S(=O)(=O)c2ccc(-c3ccccc3)cc2O[C@H]1CN(C)CC1CC1	111.5	-	-	-	-	-	-	79.0
COc1ccc(NC(=O)CSc2nc3c(cc2C#N)CCCCC3)cc1OC	.	.	-	.	.	.	.	.
COC(=O)c1ccccc1NC(=O)c1ccc(NC(=O)CSc2ccccc2)cc1	.	.	-	.	.	.	.	.
C/C=C/c1ccc([C@@H]2[C@@H](CO)N(Cc3ccccn3)[C@H]2CNC(C)=O)cc1	-	-	.	-	.	.	.	.
C[C@H]1CN([C@@H](C)CO)C(=O)Cc2cc(NC(=O)Cc3ccccc3)ccc2O[C@@H]1CN(C)Cc1ccc(C(F)(F)F)cc1	119.9	-	-	-	111.9	-	-	98.4
C[C@H]1CCCCO[C@@H](CN(C)C(=O)Nc2ccc(C(F)(F)F)cc2)[C@@H](C)CN([C@@H](C)CO)C(=O)c2cc(NC(=O)C3CCCCC3)ccc2O1	97	-83	.	-	104	105	-	-
CCOC(=O)c1ccc(NC(=O)CSc2nc3sc4c(c3c(=O)[nH]2)CCC4)cc1	.	.	-	.	.	.	.	.
C[C@@H]1CN([C@H](C)CO)S(=O)(=O)c2ccc(C#Cc3cccnc3)cc2O[C@H]1CN(C)C	-	-	-	-	.	.	.	.
OC[C@@H]1[C@H](c2ccc(-c3ccccc3)cc2)[C@H]2CN(CCC(F)(F)F)CCCCN12	103.6	-80.4	.	-	103.0	-	-	106.3
C[C@H](CO)N1C[C@H](C)[C@@H](CN(C)C(=O)Nc2ccc(F)cc2)OCCCC[C@H](C)Oc2ccc(NC(=O)Cc3ccccc3)cc2C1=O	98	-	.	-	?	-	-	-
